# Screens (PubChem BioAssay)
# Rows were chosen to be rich in hits. Some 2.9% of all compounds tested hit in one or more screens of this group.
# Vif imaging: inhibitors of HIV Vif; HEK293T cells, Vif self-association by quenched fluorescence, imaging, 24 h; 0.35% of 340,000 active; inhibition, % at 7.49 µM; in the data active = inhibition above about 50%, passing the limit was not always enough; inconclusive = no clear call, values can overlap the other calls; inactive = below about 31%
# PGC1a acetyl inh: lowers PGC1a acetylation signal in U2OS cells. AlphaScreen anti-acetyl-lysine; with virally co-expressed GCN5 acetyltransferase. inhibition, % at 15.6 µM. 0.17% of 350,000 active;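 active = every replicate shows inhibition of at least 40%; inconclusive = mean inhibition at least 40% but some replicate below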;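 note: 0% = neutral control wells and 100% = positive control wells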
# rRNA inh HTS: inhibits bacterial ribosomal RNA function over humanized ribosomes | GFP signal change (wild-type ribosome), % (concentration not given with the values) | E. coli WT GFP vs humanized-ribosome RFP mutants, fluorescence, 24 h; stronger effect = lower value; DMSO median 0, no signal -100 | 1.6% of 350,000 active;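 active = significant combined selectivity score with lowered wild-type GFP, culture density cut under 30%, mutant RFP and density less affected; inactive = any of these conditions unmet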
# Cneo AK release: causes C. neoformans cell lysis; adenylate kinase release luminescence, 4 h; normalised: neutral wells 0, clomiphene wells 100; lysis activity, % at 15 µM; 0.2% of 360,000 active;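 active = mean lysis activity across replicates of at least 80%, whatever share of replicates individually reach that level; inactive = mean lysis activity below 80%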
#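 Material – Cryptococcus neoformans yeast cells · Quantity – 5 × 10^6 yeast cells/mL · Buffer or medium – YPD medium · Compound – single dose · Timing – 4 h static compound exposure, 37 °C, read 1 h post-reagent · Signal – adenylate kinase release luminescence · Read-out basis – lysis from increased AK signal · Benchmarks – Clomiphene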
# FGF22 binding: shifts melting point of recombinant human FGF22; recombinant FGF22 thermal shift, SYPRO orange fluorescence; percent of sucrose octasulfate shift, DMSO zero; activity (Tm shift, normalised), % at 9.99 µM; 1.5% of 340,000 active; AID 651658;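 active = mean Tm shift, scaled 0 neutral to 100 positive control, at about 1.3% or above, every replicate too, limit read from the data; inconclusive = no clear call, values can overlap the other calls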
# Target sequence (Q9HCT0 whole entry, looked up): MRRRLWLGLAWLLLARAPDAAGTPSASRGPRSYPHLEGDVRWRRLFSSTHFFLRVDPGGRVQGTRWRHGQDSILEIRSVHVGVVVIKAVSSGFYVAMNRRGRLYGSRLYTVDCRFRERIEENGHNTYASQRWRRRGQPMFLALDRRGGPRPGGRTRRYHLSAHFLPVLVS
# PglD DTNB: PglD (C. jejuni) enzyme inhibition | purified PglD enzyme, DTNB colorimetric CoA detection | 0.098% of 360,000 active | inhibition, % at 12.5 µM; in the data active = inhibition above about 16%, passing the limit was not always enough; inconclusive = no clear call, values can overlap the other calls
# Active calls of the source: *; ? = inconclusive; / = no result shown; ! = a repeat was not active.
SMILES,Vif imaging,PGC1a acetyl inh,rRNA inh HTS,Cneo AK release,FGF22 binding,PglD DTNB
O=[N+]([O-])c1ccc(C[n+]2cccc3c4ccccc4ccc32)cc1,-14,/,-3,/,43*,/
Cc1c(NC(=O)COC(=O)C2(c3ccccc3F)CCCC2)c(=O)n(-c2ccccc2)n1C,8,/,/,/,43*,/
O=C(Cn1nnc(-c2ccccc2)n1)N1CCN(c2ccc(F)cc2)CC1,3,/,9,/,43*,/
Cc1ccc(S(=O)(=O)N(C)C[C@H]2Oc3ccc(NS(=O)(=O)c4cn(C)cn4)cc3C(=O)N([C@@H](C)CO)C[C@H]2C)cc1,/,-19,0,/,/,/
CCOC(=O)c1ccc2[nH]c3c(c2c1)CCCC3,19,/,-27,-3,0,11
O=C(C[C@@H]1CC[C@@H](NC(=O)C2CCC2)[C@H](CO)O1)Nc1nccs1,/,2,-1,7,0,-3
Cc1ccccc1NC(=S)NC1CCCC1,59*,/,9,3,0,-2
CC(C)C(c1nnnn1CC1CCCO1)N1CCN(C2CCCC2)CC1 (stereo not drawn),57*,7,/,0,/,9
Cc1nnc(-c2ccccc2)c(=O)n1/N=C/c1c(O)ccc2ccccc12,35,64*,/,/,/,/
COc1cc(NC(=O)C/C(C)=N/NC(=O)C(=O)NCCO)c(OC)cc1Cl,11,/,-52*,/,0,/
N#C[C@@H]1[C@H](c2ccccc2)[C@H](CO)N1C(=O)CCN1CCCCC1,/,0,6,-4,0,-1
COc1ccc2c3c([nH]c2c1)[C@@H](CO)N(C(=O)Cc1ccccc1)CC31CCN(C(=O)Cc2ccccc2)CC1,/,10,1,/,/,/
COc1cccc(NC(=S)N2CCC(Cc3ccccc3)CC2)c1,2,-10,5,117*,0,0
O=C(Cn1ccccc1=S)c1ccc(Cl)c(Cl)c1,0,1,-34*,-1,0,4
NS(=O)(=O)c1ccc(NC(=S)NCCc2ccccc2)cc1,2,6,-3,/,2.2*,/
CCCCCCCCNC(=O)c1cccnc1SCC(=O)Nc1ccccc1OC,4,5,-1,1,39*,-1
O=C(Cc1cccc(NC(=O)C2CCN(C(=O)C3CCCC3)CC2)c1)Nc1cccc(C(=O)N2CCCC2)c1,/,/,-21*,5,0,4
COc1ccc2c3c([nH]c2c1)[C@@H](CO)N(C(=O)NC(C)C)CC31CCN(Cc2ccc(F)cc2)CC1,/,-8,-4,/,0,/
Cc1[nH]nc2c1C(c1ccc(OC(=O)c3ccco3)cc1)C(C#N)=C(N)O2 (stereo not drawn),2,23,/,-3,/,2
COC(=O)[C@@H]1[C@@H](CO)[C@@H]2Cn3c(ccc(C4=CCCCC4)c3=O)[C@@H]2N1Cc1cccnc1,/,1,1,/,/,/
CSc1ncccc1C(=O)OCC(=O)Nc1cccc(S(=O)(=O)N2CCOCC2)c1,0,-7,-11,0,43*,-3
CCCNC(=O)N1CC2(CCN(C(=O)C3CCC3)CC2)c2c([nH]c3cc(OC)ccc23)[C@@H]1CO,/,/,-1,/,0,/
Cc1ccc(S(=O)(=O)O/N=C2\CCCc3ccccc32)cc1,/,7,/,1,/,4
Cc1ccnc(NC(=O)CCCOc2cc(=O)n(C)c3ccccc23)c1,97*,/,-3,2,0,0
O=C(COc1ccc(C(=S)N2CCCC2)cc1)Nc1ccccc1C(F)(F)F,-6,/,-7,-1,0,6
SMILES,Vif imaging,PGC1a acetyl inh,rRNA inh HTS,Cneo AK release,FGF22 binding,PglD DTNB
Cc1ccnc(NS(=O)(=O)c2ccc(NC(=O)c3ccc([N+](=O)[O-])s3)cc2)n1,4,/,9,/,44*,/
O=C(COC(=O)CCC(=O)c1ccc(F)cc1)Nc1ccccc1,0,/,-9,/,0,/
O=C(Nc1ccc(C(F)(F)F)cc1)N1C[C@@H]2N[C@H](C1)C2c1ccc(/C=C/c2ccccc2)cc1 (stereo partly drawn),/,73*!,-59,/,/,/
COc1cc(SC)ccc1C(=O)Nc1ccc2c(c1)OCCO2,-4,-14,-25*,-30,0,-2
COc1ccccc1-c1ccc(/C=N/O)o1,-3,13,-34*,2,0,0
CN(CCOc1ccccc1)Cc1ccccc1,4,/,/,/,/,/
CCOC(=O)CC(NC(=O)c1cccc2c1C(=O)N(Cc1cccnc1)C2)c1ccc(OCC)c(OC)c1 (stereo not drawn),-2,6,/,/,43*,/
COc1ccc(NC(=O)Nc2ccc3c(c2)C(=O)N([C@H](C)CO)C[C@@H](C)[C@@H](CN(C)C(=O)CCC(F)(F)F)OCCCC[C@H](C)O3)cc1,/,-2,-2,95*,-1,0
CN(C)CC(=O)N[C@H]1CC[C@@H](CC(=O)NCc2ccc(Cl)cc2)O[C@@H]1CO,/,5,0,1,-1,0
Cc1[nH]c2ccc(F)cc2c1CCN(Cc1ccco1)C(=S)NC(C)(C)C,3,/,-2,/,43*,/
COc1ccc(C(c2c(NC(=O)c3ccco3)sc(C)c2C)N2CCOCC2)cc1 (stereo not drawn),-7,/,2,-1,0,-3
CCOC(=O)CNC(=S)N(Cc1ccccc1)Cc1ccccc1F,-2,/,-34*,/,42,/
CN(C)S(=O)(=O)n1cnc([C@H]2c3c(ncn3Cc3ccccc3)C[C@H]3COC(=O)[C@@H]32)c1,-4,3,8,25,0,-6
Fc1ccc(-c2csc3ncnc(N4CCN(Cc5ccccc5)CC4)c23)cc1,2,/,-23*,-1,0,-3
COCCCNC(=O)CCc1ccccc1,6,27,11,/,43,/
CC(C)NC(=O)N(C)C[C@H]1Oc2ccc(NS(=O)(=O)c3cn(C)cn3)cc2C(=O)N([C@H](C)CO)C[C@H]1C,/,-5,3,-1,0,-4
COc1ccccc1OCCn1cc(/C=N/NC(=O)c2ccncc2)c2ccccc21,-2,?,-28*,5,0,2
COc1ccccc1C=NNC(=O)c1ccccc1OCCOc1ccccc1,-10,-12,-31*,0,0,14
FC(F)Oc1ccc(-n2cc(-c3ccc(Cl)cc3)[n+]3c2CCCCC3)cc1,7,/,-47*,/,0,/
CC(C)NC(=O)N(C)C[C@H]1OCCCC[C@H](C)Oc2ccc(NC(=O)c3ccccc3)cc2C(=O)N([C@@H](C)CO)C[C@H]1C,/,-1,1,0,0,-1
O=C(O)c1cccc2cccc(-c3c4ccc(=O)c(O)c-4oc4c(O)c(O)ccc34)c12,3,/,-22*,/,0,/
O=C(CCc1nnc(Cc2cccc(C(F)(F)F)c2)o1)NCC(F)(F)F,8,/,20,/,0,/
Cc1ccc(/C=N/NC(=O)c2cccc(S(=O)(=O)Nc3ccccc3Cl)c2)s1,-7,-1,-1,-1,0,3
COc1ccccc1NC(=O)N1CC(=O)N2[C@H](C1)[C@H](c1ccc(C#CCC(C)C)cc1)[C@@H]2CO,/,/,-12,/,/,/
